Results of several laboratories.
Protocols differ between the studies behind these lines.
IKBKB: Inhibitor of nuclear factor kappa-B kinase subunit beta (IKBKB, Homo sapiens, UniProt O14920)
M-phase phosphoprotein 8 chromodomain: M-phase phosphoprotein 8, chromodomain (Homo sapiens, UniProt Q99549)
AChE: AChE (Phlebotomus papatasi, UniProt M1F887)
HTR1A: 5-hydroxytryptamine receptor 1A (HTR1A, Homo sapiens, UniProt P08908)

Compound	target	effect on	mode	method	IC50 [nM]
COCCOCOc1cc(OCc2cc(F)cc(F)c2)c(C(=O)/C=C/c2ccc(C(=O)O)cc2)cc1C12CC3CC(CC(C3)C1)C2	IKBKB	enzyme activity	inhibitor	TR-FRET	1830
CCN(CCCC[C@H](NC(=O)[C@H](CC(C)C)NC(=O)[C@H](C)NC(=O)[C@H](Cc1ccccc1)NC(=O)c1ccc(NC)cc1)C(=O)N[C@@H](CO)C(N)=O)C(C)C	M-phase phosphoprotein 8 chromodomain	cell-free assay	–	TR-FRET	4400
COCCOCOc1cc(OCc2ccc(Br)cc2)c(C(=O)/C=C/c2ccc(C(=O)O)cc2)cc1C12CC3CC(CC(C3)C1)C2	IKBKB	enzyme activity	inhibitor	TR-FRET	2730
CNC(=O)Oc1cccc2c1OC(C)(C)O2	AChE	enzyme activity	inhibitor	–	15
C=C(C)[C@@H]1CCC(C)=C[C@H]1c1c(O)cc(CCCCC)cc1O	G-protein coupled receptor 52 (GPR52, Homo sapiens, UniProt Q9Y2T5)	cAMP	antagonist	–	2450
CC(CCc1ccccc1)NC(C)C(O)c1ccc(O)cc1 (centres unmarked)	HTR1A	ligand displacement	–	radioligand	3380
CCN(CCCC[C@H](NC(=O)[C@H](Cc1ccccc1)NC(=O)[C@H](C)NC(=O)[C@H](Cc1ccccc1)NC(=O)c1cccnc1)C(=O)N[C@@H](CO)C(N)=O)C(C)C	M-phase phosphoprotein 8 chromodomain	cell-free assay	–	TR-FRET	550
COc1ncccc1-c1cnn2ccc(N3CCN(C(=O)OC(C)C)CC3)nc12	Alpha-2C adrenergic receptor (ADRA2C, Homo sapiens, UniProt P18825)	cell-free assay	–	–	> 30000
CNC(=O)Oc1cccc2ccccc12	AChE	enzyme activity	inhibitor	–	167
CCN(CCCC[C@H](NC(=O)[C@H](CC(C)C)NC(=O)[C@H](C)NC(=O)[C@H](Cc1ccccc1)NC(=O)c1ccc(N)c(Br)c1)C(=O)N[C@@H](CO)C(N)=O)C(C)C	M-phase phosphoprotein 8 chromodomain	cell-free assay	–	TR-FRET	400
CCCCCNC(=N)N/N=C/c1c[nH]c2ccc(OC)cc12	HTR1A	calcium signal	antagonist	–	870
CCOP(=O)(OCC)Oc1ccc2c(C)c(Cl)c(=O)oc2c1	AChE	enzyme activity	inhibitor	–	430
CCN(CCCC[C@H](NC(=O)[C@H](CC(C)C)NC(=O)[C@H](C)NC(=O)[C@H](Cc1ccccc1)NC(=O)c1cccnc1)C(=O)N[C@@H](CO)C(N)=O)C(C)C	M-phase phosphoprotein 8 chromodomain	cell-free assay	–	TR-FRET	2200
O=C(CCCc1ccc(N(CCCl)CCCl)cc1)NCCC1CCN(CCOc2ccc(Oc3c(-c4ccc(O)cc4)sc4cc(O)ccc34)cc2)CC1	Estrogen receptor (ESR1, Homo sapiens, UniProt P03372)	ligand displacement	–	radioligand	37
O=c1c2ccccc2[se]n1-c1ccccc1	Leucine-rich repeat serine/threonine-protein kinase 2 (LRRK2, Homo sapiens, UniProt Q5S007)	enzyme activity	inhibitor	radiometric	2000
CNC(=O)Oc1cccc2c1OC(C)(C)C2	AChE	enzyme activity	inhibitor	–	8
CCN(CCCC[C@H](NC(=O)[C@H](CC(C)C)NC(=O)[C@H](C)NC(=O)[C@H](Cc1ccccc1)NC(=O)c1ccc(N)cc1)C(=O)N[C@@H](CO)C(N)=O)C(C)C	M-phase phosphoprotein 8 chromodomain	cell-free assay	–	TR-FRET	1800
